# Source: PubChem (Sanford-Burnham Center for Chemical Genomics)
# mIAP inh = inhibitors of mouse IAP, primary screen, biochemical, luminescence, uHTS | intestinal alkaline phosphatase [Mus musculus] | purified mouse IAP, CDP-Star luminescence, 30 min | inhibition, % at 10 µM | hit rate 0.2% among 330,000 | AID 2806, 2010;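 active = inhibition of at least 40% at 10 µM in the primary screen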
# bIAP inhibitor = bovine intestinal alkaline phosphatase inhibitors, primary screen, selectivity assay for TNAP inhibitor project, biochemical, bovine IAP, CDP-star luminescence; purified bovine IAP, 30 min; inhibition, % at 20 µM; 190,000 tested, under 10 active;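 active = over 50% inhibition of intestinal alkaline phosphatase at 20 µM in the single-dose screen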
#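 System: Purified bovine intestinal alkaline phosphatase (IAP) enzyme | Input: IAP diluted 1/65,000,000 in the well | Also added: CDP-star chemiluminescent phosphatase substrate, 30 µM final | Dosing: 20 µM single dose | Times: Enzyme reaction for 30 min at room temperature | Detection: Luminescence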
# hIAP block = human IAP inhibitors, primary screen, biochemical, luminescence, uHTS; purified IAP, CDP-Star luminescence, 30 min; inhibition, % at 10 µM; hit rate 0.12% among 330,000;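 active = inhibition reaching a set limit with compound at 10 µM in the primary screen, cut at about 35% in these data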
# Target sequence (P09923 whole entry, looked up): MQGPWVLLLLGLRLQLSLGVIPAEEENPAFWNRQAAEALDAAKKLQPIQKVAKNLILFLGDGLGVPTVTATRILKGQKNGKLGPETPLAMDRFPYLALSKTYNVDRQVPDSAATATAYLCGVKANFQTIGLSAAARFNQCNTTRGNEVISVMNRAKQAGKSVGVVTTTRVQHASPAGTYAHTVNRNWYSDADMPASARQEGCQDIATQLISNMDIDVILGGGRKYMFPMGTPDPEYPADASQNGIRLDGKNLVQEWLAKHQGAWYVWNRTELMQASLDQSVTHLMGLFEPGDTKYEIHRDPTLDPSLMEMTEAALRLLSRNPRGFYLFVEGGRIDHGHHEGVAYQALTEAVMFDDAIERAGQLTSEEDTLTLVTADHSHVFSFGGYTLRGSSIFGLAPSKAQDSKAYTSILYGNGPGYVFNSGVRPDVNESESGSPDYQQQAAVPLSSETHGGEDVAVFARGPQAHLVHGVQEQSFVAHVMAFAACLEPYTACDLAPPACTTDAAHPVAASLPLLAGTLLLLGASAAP
# bIAP act = bovine intestinal alkaline phosphatase activators, primary screen, biochemical, bovine IAP, CDP-star luminescence; alkaline phosphatase, intestinal [Bos taurus]; purified bovine IAP, 30 min; active compounds read high; fold of DMSO-control signal, blank-subtracted; activation factor at 20 µM; hit rate 0.17% among 200,000;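 active = activation factor of 2 or more at 20 µM, a signal rise over negative controls twice the positive control's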
# hIAP act = human IAP activators, primary screen, biochemical, luminescence, uHTS; hit rate 0.16% among 330,000; activation factor at 10 µM; purified human IAP, CDP-Star luminescence, 30 min; active compounds read high; 1 = vehicle-only enzyme, 0 = enzyme-free background;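 active = activation factor of the enzyme at least 2-fold when tested at 20 µM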
# mIAP activ = activators of mouse IAP, primary screen, biochemical, luminescence, uHTS; intestinal alkaline phosphatase [Mus musculus]; muIAP, CDP-Star luminescence, 30 min; active compounds read high; 1 = vehicle-only enzyme signal, 0 = enzyme-free wells; activation factor at 10 µM; hit rate 0.24% among 330,000;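 active = activation factor of at least 2 at 20 µM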
#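 Assay system: mouse IAP enzyme; reagent: chemiluminescent substrate CDP-Star; dosing: test compounds delivered from DMSO solution; schedule: 30 min at room temperature; measured by: luminescence from enzymatic CDP-Star hydrolysis; controls: DMSO-only wells and no-enzyme negative control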
# Hits are given with their value; – = inactive; · = no result shown. Sampled rows, rich in hits. Any-hit rate of the full collection: about 0.77%.
SMILES,mIAP inh,bIAP inhibitor,hIAP block,bIAP act,hIAP act,mIAP activ
Cc1noc(C)c1S(=O)(=O)N(C)C[C@H]1Oc2ccc(NS(=O)(=O)c3ccccc3)cc2C(=O)N([C@H](C)CO)C[C@@H]1C,–,·,–,·,–,–
CC(C)Cn1c(N)c(C(=O)COC(=O)c2nccnc2N)c(=O)n(C)c1=O,48,·,–,·,–,–
CC(C)(C)c1ccc(NC(=O)Nc2ccc(F)cc2)cc1,–,–,–,–,–,2.2
COCc1ccc(CN2CCC(n3nccc3NC(=O)CCCc3ccccc3)CC2)o1,–,·,–,·,–,–
COc1ccc(CNC[C@@H](CCCCN(C)Cc2ccc(OC)cc2)N2C[C@H](c3ccccc3)N(CCc3ccc(Cl)c(Cl)c3)C(=O)C2=O)cc1,–,–,–,6.6,–,–
CN(C)NC(=S)Nc1cccc(C(F)(F)F)c1,–,·,–,·,–,–
CCCCN(C(=O)CCCc1nc2ccccc2s1)c1c(N)n(CC(C)C)c(=O)[nH]c1=O,–,·,–,·,–,–
CCOC(=O)c1ccc(NC(=S)NC2CCCC2)cc1,–,–,–,–,–,2.2
O=C(Nc1cc(Cl)cc(Cl)c1)C1CCC(=O)N1Cc1ccccc1Cl (configuration not stated),–,–,–,–,–,2
CC(=O)OCCCN1c2ccccc2Nc2nnc(-c3ccccc3)cc21,–,–,–,28,–,3.5
O=C(NCCSCc1ccco1)Nc1cc(Cl)cc(Cl)c1,–,·,–,·,–,2.36
Cc1ccc(-n2ncc3c(NNC(=O)c4ccco4)ncnc32)c(C)c1,–,–,–,–,3,–
Nc1ccc(S(=O)(=O)NC(Cc2ccccc2)C(=O)O)cc1 (configuration not stated),–,·,–,·,–,–
Cc1ccc(CN2CCNC(=O)C2CC(=O)N(C)C2CCCCC2)cc1 (configuration not stated),–,·,–,·,–,–
COc1cc(CNCc2ccccn2)ccc1OCc1c(Cl)cccc1Cl,–,–,–,2.5,–,–
CNC[C@H]1Oc2ccc(NC(=O)Nc3ccc4c(c3)OCO4)cc2C(=O)N([C@H](C)CO)C[C@@H]1C,–,·,–,·,–,2.2
CCOC(=O)CCNC(=O)N1CCCC(N(C)CCc2ccc(OC)c(OC)c2)C1 (configuration not stated),–,·,–,·,–,–
Cc1cc(C)n(C(=O)CCC(=O)NCc2ccccc2)n1,56,–,–,–,–,–
COC(=O)c1cccc(NC(=O)Nc2ccc(Cl)cc2)c1,–,·,–,·,–,2.2
COc1ccc(CNC(=O)CSCc2cnn(-c3ccccc3)c2-n2cccc2)cc1,–,–,–,2.5,–,–
Cc1ccc(NC(=O)Nc2ccc3c(c2)N(C)C(=O)CS3)cc1C,–,–,–,–,–,3.1
COC(=O)CCC(=O)Nc1ccc(Cl)c(Cl)c1,–,–,–,–,–,–
O=C(/C=C/c1ccco1)NC(=S)Nc1cccc([N+](=O)[O-])c1,60,–,–,–,–,–
O=C(/C=C/c1ccco1)N(c1ccccn1)c1ccccn1,45,–,–,–,–,–
COc1ccc(N=Nc2ccc(O)c3ncccc23)cc1,–,·,–,·,–,–
CC(=O)c1cccc(NC(=O)C2CCCN(S(=O)(=O)c3ccc(F)cc3)C2)c1 (configuration not stated),–,–,–,–,–,–
COn1c(-c2ccc(Cl)cc2)nc2ccc(Cl)cc21,–,–,–,–,–,–
Cc1ccccc1-c1cc2nc(C)c(Cl)c(=O)n2[nH]1,–,·,–,·,–,–
COc1ccc(NC(=O)CCCN2C(=O)C(c3ccccc3)Oc3cccnc32)c(OC)c1 (configuration not stated),–,·,–,·,–,–
COc1ccc(N2CCN(S(=O)(=O)CCNC(=O)/C=C/c3ccccc3)CC2)cc1,–,·,–,·,–,–
